Data reported in ChEMBL document CHEMBL1155420, “Synthesis, antibacterial and antifungal activities of some carbazole derivatives” (2010).
Values after ≈ are worked out from the molar mass of the structure shown.

Key:
Assay type in all cases: functional
Proteus vulgaris = test: Antibacterial activity against Proteus vulgaris ATCC 49027 after 24 hrs by two fold serial dilution method; details: ATCC 49027, 24 h
Method in brief: (§1)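 MICs determined by modified microbroth twofold dilution per NCCLS. Compounds were tested at 512, 256, 128, 64, 32, 16, 8, 4, 2, 1 and 0.5 µg/mL. Dilutions were inoculated and incubated at 37 °C for 24 h. A DMSO solvent control in test medium was run at the same dilutions.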

Staphylococcus aureus [1] = test: Antibacterial activity against Methicillin-Resistant Staphylococcus aureus subsp. aureus N315 after 24 hrs by two fold serial dilution method; details: N315, 24 h
Method in brief: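 Modified microbroth dilution following National Committee for Clinical Laboratory Standards methods. Twofold serial dilutions were set at 512, 256, 128, 64, 32, 16, 8, 4, 2, 1 and 0.5. Dilutions were inoculated with strain N315 and incubated at 37 °C for 24 h. A solvent control used medium with DMSO at the same dilutions. Read-out was the MIC.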

Escherichia coli = test: Antibacterial activity against Escherichia coli ATCC 25922 after 24 hrs by two fold serial dilution method; details: ATCC 25922, 24 h; method in brief: as §1
Aspergillus fumigatus = test: Antifungal activity against Aspergillus fumigatus ATCC 96918 after 24 hrs by two fold serial dilution method; details: ATCC 96918, 24 h
Method in brief: (§2)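 Modified NCCLS microbroth dilution, with eleven compound concentrations from 0.5 to 512 µg/mL. Dilutions were inoculated and incubated at 35 °C for 24 h. MIC50 was taken as the first well showing about 50% growth reduction versus the drug-free well.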

Candida albicans = test: Antifungal activity against Candida albicans ATCC 76615 after 24 hrs by two fold serial dilution method; details: ATCC 76615, 24 h; method in brief: as §2
Staphylococcus aureus [2] = test: Antibacterial activity against Staphylococcus aureus ATCC 29213 after 24 hrs by two fold serial dilution method; details: ATCC 29213, 24 h; method in brief: as §1
Pseudomonas aeruginosa = test: Antibacterial activity against Pseudomonas aeruginosa ATCC 27853 after 24 hrs by two fold serial dilution method; details: ATCC 27853, 24 h; method in brief: as §1
Bacillus subtilis = test: Antibacterial activity against Bacillus subtilis ATCC 21216 after 24 hrs by two fold serial dilution method; details: ATCC 21216, 24 h; method in brief: as §1

Structure (SMILES) | MIC50 (Proteus vulgaris) | MIC50 (Staphylococcus aureus [1]) | MIC50 (Escherichia coli) | MIC50 (Aspergillus fumigatus) | MIC50 (Candida albicans) | MIC50 (Staphylococcus aureus [2]) | MIC50 (Pseudomonas aeruginosa) | MIC50 (Bacillus subtilis)
BrCCCCn1c2ccccc2c2ccccc21 | > 512 µg/mL | > 512 µg/mL | > 512 µg/mL | > 512 µg/mL | 512 µg/mL (≈ 1690 µM) | 256 µg/mL (≈ 847 µM) | 128 µg/mL (≈ 424 µM) | > 512 µg/mL
c1ccc2c(c1)c1ccccc1n2CCCCn1cncn1 | > 512 µg/mL | > 512 µg/mL | 32 µg/mL (≈ 110 µM) | > 512 µg/mL | 2 µg/mL (≈ 6.89 µM) | 256 µg/mL (≈ 882 µM) | 128 µg/mL (≈ 441 µM) | > 512 µg/mL
c1ccc2c(c1)c1ccccc1n2CCCCCCn1cncn1 | > 512 µg/mL | 64 µg/mL (≈ 201 µM) | 16 µg/mL (≈ 50.2 µM) | > 512 µg/mL | 2 µg/mL (≈ 6.28 µM) | 32 µg/mL (≈ 100 µM) | 32 µg/mL (≈ 100 µM) | > 512 µg/mL
Clc1ccc(C[n+]2cnn(Cc3ccc(Cn4c5ccccc5c5ccccc54)cc3)c2)c(Cl)c1.[Cl-] | 8 µg/mL | 8 µg/mL | 2 µg/mL | 64 µg/mL | 32 µg/mL | 2 µg/mL | 4 µg/mL | 2 µg/mL
c1ccc2c(c1)c1ccccc1n2Cc1ccc(Cn2c3ccccc3c3ccccc32)cc1 | > 512 µg/mL | > 512 µg/mL | > 512 µg/mL | > 512 µg/mL | > 512 µg/mL | 256 µg/mL (≈ 586 µM) | > 512 µg/mL | > 512 µg/mL
c1ccc2c(c1)c1ccccc1n2CCCCn1c2ccccc2c2ccccc21 | 64 µg/mL (≈ 165 µM) | > 512 µg/mL | > 512 µg/mL | > 512 µg/mL | > 512 µg/mL | > 512 µg/mL | > 512 µg/mL | > 512 µg/mL
c1ccc2c(c1)c1ccccc1n2CCCCCCn1c2ccccc2c2ccccc21 | > 512 µg/mL | > 512 µg/mL | > 512 µg/mL | 256 µg/mL (≈ 615 µM) | > 512 µg/mL | 128 µg/mL (≈ 307 µM) | > 512 µg/mL | > 512 µg/mL
c1ccc2c(c1)c1ccccc1n2CCCCn1ccnc1 | 1 µg/mL (≈ 3.46 µM) | 4 µg/mL (≈ 13.8 µM) | 8 µg/mL (≈ 27.6 µM) | 64 µg/mL (≈ 221 µM) | 16 µg/mL (≈ 55.3 µM) | 2 µg/mL (≈ 6.91 µM) | 1 µg/mL (≈ 3.46 µM) | 4 µg/mL (≈ 13.8 µM)
c1ccc2c(c1)c1ccccc1n2CCCCCCn1ccnc1 | 1 µg/mL (≈ 3.15 µM) | 8 µg/mL (≈ 25.2 µM) | 4 µg/mL (≈ 12.6 µM) | 128 µg/mL (≈ 403 µM) | 16 µg/mL (≈ 50.4 µM) | 8 µg/mL (≈ 25.2 µM) | 1 µg/mL (≈ 3.15 µM) | 8 µg/mL (≈ 25.2 µM)
c1ccc2c(c1)c1ccccc1n2Cc1ccc(Cn2cncn2)cc1 | > 512 µg/mL | > 512 µg/mL | 32 µg/mL (≈ 94.6 µM) | > 512 µg/mL | 4 µg/mL (≈ 11.8 µM) | 256 µg/mL (≈ 756 µM) | > 512 µg/mL | > 512 µg/mL
BrCCCCCCn1c2ccccc2c2ccccc21 | > 512 µg/mL | > 512 µg/mL | > 512 µg/mL | 512 µg/mL (≈ 1550 µM) | > 512 µg/mL | 128 µg/mL (≈ 388 µM) | > 512 µg/mL | > 512 µg/mL
c1ccc2c(c1)c1ccccc1n2Cc1ccc(Cn2ccnc2)cc1 | 4 µg/mL (≈ 11.9 µM) | 8 µg/mL (≈ 23.7 µM) | 8 µg/mL (≈ 23.7 µM) | > 512 µg/mL | 16 µg/mL (≈ 47.4 µM) | 1 µg/mL (≈ 2.96 µM) | 1 µg/mL (≈ 2.96 µM) | 4 µg/mL (≈ 11.9 µM)
BrCc1ccc(Cn2c3ccccc3c3ccccc32)cc1 | 512 µg/mL (≈ 1460 µM) | > 512 µg/mL | 256 µg/mL (≈ 731 µM) | > 512 µg/mL | > 512 µg/mL | 128 µg/mL (≈ 365 µM) | 256 µg/mL (≈ 731 µM) | 256 µg/mL (≈ 731 µM)
O=C(N[C@H](CO)[C@H](O)c1ccc([N+](=O)[O-])cc1)C(Cl)Cl [CHLORAMPHENICOL] | 16 µg/mL (≈ 49.5 µM) | 8 µg/mL (≈ 24.8 µM) | 64 µg/mL (≈ 198 µM) | – | – | 64 µg/mL (≈ 198 µM) | > 512 µg/mL | > 512 µg/mL
OC(Cn1cncn1)(Cn1cncn1)c1ccc(F)cc1F [FLUCONAZOLE] | – | – | – | 512 µg/mL (≈ 1670 µM) | 0.5 µg/mL (≈ 1.63 µM) | – | – | –
CCn1cc(C(=O)O)c(=O)c2cc(F)c(N3CCNCC3)cc21 [NORFLOXACIN] | 1 µg/mL (≈ 3.13 µM) | 1 µg/mL (≈ 3.13 µM) | 0.5 µg/mL (≈ 1.57 µM) | – | – | 8 µg/mL (≈ 25.1 µM) | 2 µg/mL (≈ 6.26 µM) | 1 µg/mL (≈ 3.13 µM)
